According to ChEMBL document CHEMBL3621107, “Ring fusion strategy for synthesis and lead optimization of sulfur-substituted anthra[1,2-c][1,2,5]thiadiazole-6,11-dione derivatives as promising scaffold of antitumor agents” (Eur J Med Chem, 2015):

Key:
M14 = test: Cytotoxicity against human M14 cells assessed as cell growth at 10 uM after 48 hrs by SRB assay relative to control; type: functional; conditions: M14, 48 h, read-out: Activity
Method in brief: (§1)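 First-stage NCI-60 screen by the NCI Developmental Therapeutics Program. Each compound was tested once at a single concentration of 10 μM against the 60-cell-line panel. Growth percentage was reported for each cell line.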

MDA-MB-435 = test: Cytotoxicity against human MDA-MB-435 cells assessed as cell growth at 10 uM after 48 hrs by SRB assay relative to control; type: functional; conditions: MDA-MB-435, 48 h, read-out: Activity
Method in brief: (§2)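 First-stage NCI DTP one-dose screen against the 60 human tumour cell line panel. Compounds were tested at a single 10 μM level, and results are given as growth percentage.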

SK-MEL-2 = test: Cytotoxicity against human SK-MEL-2 cells assessed as cell growth at 10 uM after 48 hrs by SRB assay relative to control; type: functional; conditions: SK-MEL-2, 48 h, read-out: Activity; method in brief: as §2
SK-MEL-28 = test: Cytotoxicity against human SK-MEL-28 cells assessed as cell growth at 10 uM after 48 hrs by SRB assay relative to control; type: functional; conditions: SK-MEL-28, 48 h, read-out: Activity; method in brief: as §2
OVCAR-3 = test: Cytotoxicity against human OVCAR3 cells assessed as cell growth at 10 uM after 48 hrs by SRB assay relative to control; type: functional; conditions: OVCAR-3, 48 h, read-out: Activity; method in brief: as §2
OVCAR-5 = test: Cytotoxicity against human OVCAR5 cells assessed as cell growth at 10 uM after 48 hrs by SRB assay relative to control; type: functional; conditions: OVCAR-5, 48 h, read-out: Activity; method in brief: as §2
OVCAR-8 = test: Cytotoxicity against human OVCAR8 cells assessed as cell growth at 10 uM after 48 hrs by SRB assay relative to control; type: functional; conditions: OVCAR-8, 48 h, read-out: Activity; method in brief: as §2
NCI/ADR-RES = test: Cytotoxicity against human NCI/ADR-RES cells assessed as cell growth at 10 uM after 48 hrs by SRB assay relative to control; type: functional; conditions: read-out: Activity; method in brief: as §2
SK-OV-3 = test: Cytotoxicity against human SKOV3 cells assessed as cell growth at 10 uM after 48 hrs by SRB assay relative to control; type: functional; conditions: SK-OV-3, 48 h, read-out: Activity; method in brief: as §2
786-0 = test: Cytotoxicity against human 786-0 cells assessed as cell growth at 10 uM after 48 hrs by SRB assay relative to control; type: functional; conditions: 786-0, 48 h, read-out: Activity; method in brief: as §1
A498 = test: Cytotoxicity against human A498 cells assessed as cell growth at 10 uM after 48 hrs by SRB assay relative to control; type: functional; conditions: A498, 48 h, read-out: Activity; method in brief: as §1
ACHN = test: Cytotoxicity against human ACHN cells assessed as cell growth at 10 uM after 48 hrs by SRB assay relative to control; type: functional; conditions: read-out: Activity; method in brief: as §1
RXF 393 = test: Cytotoxicity against human RXF393 cells assessed as cell growth at 10 uM after 48 hrs by SRB assay relative to control; type: functional; conditions: RXF 393, 48 h, read-out: Activity; method in brief: as §2
SN12C = test: Cytotoxicity against human SN12C cells assessed as cell growth at 10 uM after 48 hrs by SRB assay relative to control; type: functional; conditions: read-out: Activity; method in brief: as §2
PC-3 = test: Cytotoxicity against human PC3 cells assessed as cell growth at 10 uM after 48 hrs by SRB assay relative to control; type: functional; conditions: PC-3, 48 h, read-out: Activity; method in brief: as §2
MDA-MB-231 = test: Cytotoxicity against human MDA-MB-231 cells assessed as cell growth at 10 uM after 48 hrs by SRB assay relative to control; type: functional; conditions: MDA-MB-231, 48 h, read-out: Activity; method in brief: as §2
DU-145 = test: Cytotoxicity against human DU145 cells after 72 hrs by MTT assay; type: functional, cell-based; conditions: DU-145, 72 h
Method in brief: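 DU-145 cells grown in RPMI-1640 with 5% heat-inactivated fetal calf serum at 37 °C, 5% CO2. About 2×10^3 cells per well were seeded and incubated for 24 h. Compounds were dissolved in DMSO freshly and diluted into medium (vehicle 0.1% DMSO), then cells were exposed for 72 h. MTT was added for 3 h at 37 °C and absorbance read at 570 nm.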

HL-60(TB) = test: Cytotoxicity against human HL-60(TB) cells assessed as cell growth at 10 uM after 48 hrs by SRB assay relative to control; type: functional; conditions: HL-60, 48 h, read-out: Activity
Method in brief: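 NCI Developmental Therapeutics Program 60-cell-line screen, first stage: a single dose of 10 μM against the panel, reported as percentage growth.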

K562 = test: Cytotoxicity against human K562 cells assessed as cell growth at 10 uM after 48 hrs by SRB assay relative to control; type: functional; conditions: K562, 48 h, read-out: Activity; method in brief: as §1
RPMI-8226 = test: Cytotoxicity against human RPMI8226 cells assessed as cell growth at 10 uM after 48 hrs by SRB assay relative to control; type: functional; conditions: RPMI-8226, 48 h, read-out: Activity; method in brief: as §2
A549 = test: Cytotoxicity against human A549 cells assessed as cell growth at 10 uM after 48 hrs by SRB assay relative to control; type: functional; conditions: A549, 48 h, read-out: Activity; method in brief: as §1
HOP-62 = test: Cytotoxicity against human HOP62 cells assessed as cell growth at 10 uM after 48 hrs by SRB assay relative to control; type: functional; conditions: HOP-62, 48 h, read-out: Activity; method in brief: as §1
NCI-H226 = test: Cytotoxicity against human NCI-H226 cells assessed as cell growth at 10 uM after 48 hrs by SRB assay relative to control; type: functional; conditions: NCI-H226, 48 h, read-out: Activity; method in brief: as §2
HCT-15 = test: Cytotoxicity against human HCT15 cells assessed as cell growth at 10 uM after 48 hrs by SRB assay relative to control; type: functional; conditions: HCT-15, 48 h, read-out: Activity; method in brief: as §1
HT-29 = test: Cytotoxicity against human HT-29 cells assessed as cell growth at 10 uM after 48 hrs by SRB assay relative to control; type: functional; conditions: HT-29, 48 h, read-out: Activity; method in brief: as §1
KM12 = test: Cytotoxicity against human KM12 cells assessed as cell growth at 10 uM after 48 hrs by SRB assay relative to control; type: functional; conditions: KM12, 48 h, read-out: Activity; method in brief: as §1
SF-268 = test: Cytotoxicity against human SF268 cells assessed as cell growth at 10 uM after 48 hrs by SRB assay relative to control; type: functional; conditions: SF-268, 48 h, read-out: Activity; method in brief: as §2
SF-295 = test: Cytotoxicity against human SF295 cells assessed as cell growth at 10 uM after 48 hrs by SRB assay relative to control; type: functional; conditions: SF-295, 48 h, read-out: Activity; method in brief: as §2
SNB-19 = test: Cytotoxicity against human SNB19 cells assessed as cell growth at 10 uM after 48 hrs by SRB assay relative to control; type: functional; conditions: SNB-19, 48 h, read-out: Activity
Method in brief: (§3)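 NCI-60 one-dose screen run by NCI DTP: each cell line exposed to a single 10 µM dose, and percentage growth recorded against untreated growth.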

U-251 = test: Cytotoxicity against human U251 cells assessed as cell growth at 10 uM after 48 hrs by SRB assay relative to control; type: functional; conditions: U-251, 48 h, read-out: Activity; method in brief: as §3

CSc1ccc(Sc2cc3c(c4nsnc24)C(=O)c2ccccc2C3=O)cc1
growth at 10 µM (M14): 108% | growth at 10 µM (MDA-MB-435): 118% | growth at 10 µM (SK-MEL-2): 89.3% | growth at 10 µM (SK-MEL-28): 120% | growth at 10 µM (OVCAR-3): 103% | growth at 10 µM (OVCAR-5): 108% | growth at 10 µM (OVCAR-8): 97.4% | growth at 10 µM (NCI/ADR-RES): 91.8% | growth at 10 µM (SK-OV-3): 102% | growth at 10 µM (786-0): 110% | growth at 10 µM (A498): 56% | growth at 10 µM (ACHN): 104% | growth at 10 µM (RXF 393): 107% | growth at 10 µM (SN12C): 98% | growth at 10 µM (PC-3): 78.4% | growth at 10 µM (MDA-MB-231): 78.8% | IC50 (DU-145): > 15 µM | growth at 10 µM (HL-60(TB)): 105% | growth at 10 µM (K562): 67.5% | growth at 10 µM (RPMI-8226): 88.6% | growth at 10 µM (A549): 105% | growth at 10 µM (HOP-62): 102% | growth at 10 µM (NCI-H226): 79.7% | growth at 10 µM (HCT-15): 112% | growth at 10 µM (HT-29): 102% | growth at 10 µM (KM12): 100% | growth at 10 µM (SF-268): 89.7% | growth at 10 µM (SF-295): 98.9% | growth at 10 µM (SNB-19): 102% | growth at 10 µM (U-251): 104%
